ChEMBL document CHEMBL1131605, “Synthesis and pharmacological activity of triazolo[1,5-a]triazine derivatives inhibiting eosinophilia” (1998)

Test system: Rattus norvegicus
Assay: Percent inhibition value on the Sephadex-induced lung eosinophilia model at an intraperitoneal (ip) dose of 30 mg/kg
Assay type: functional
In short: (§1)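 Male Wistar rats, five per group; Sephadex G-200 (0.5 mg/mL in sterile saline, swollen by boiling 5 h), 1 mL injected via tail vein on days 0, 3 and 5; drug or vehicle given ip 10 min before each Sephadex injection. Day 7: lavage with heparinized PBS (37 °C), repeated, pooled; cells counted microscopically. Inhibition (%) from group-mean eosinophil/total-cell ratio versus vehicle.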

SMILES | inhibition in vivo at 30 mg/kg
Cn1cnc2ccccc2c1=S | 22%
CCCCn1cnc2ncnn2c1=S | 23%
Cn1c(-c2ccccc2)nc2ncnn2c1=S | 29%
CCOc1ncnc2ncnn12 | 6%
Cn1cnc2ncnc-2c1S | 9%
CCCn1cnc2ncnn2c1=S | 49%
CSc1nc(N)nc2ncnn12 | -29%
CCOC(=O)C(=O)Nc1nc2ncn(C)c(=S)n2n1 | -2%
Cn1cnc2nc(-c3ccc(C#N)cc3)nn2c1=S | 79%
Cn1cnc2ncnn2c1=S | 69%
CNC(=S)n1nc(SC)nc1N | 54%
Cn1cnc2ncnn2c1=O | 17%
Cc1nc2ncnn2c(=S)n1C | 18%
CSc1nc(N)n2ncnc2n1 | -7%
c1nc2nc(NC3CCCCC3)nc(NC3CCCCC3)n2n1 | 1%
CNc1nc(NC)n2ncnc2n1 | 38%
Cn1cnc2nc(-c3ccc(Cl)cc3)nn2c1=S | 92%
Cn1cnc2nc(-c3ccccc3)nn2c1=S | -1%
Cn1cnc2nncc-2c1S | -13%

Test system: Rattus norvegicus
Assay: Percent inhibition value on the Sephadex-induced lung eosinophilia model at an intraperitoneal (ip) dose of 0.1 mg/kg
Assay type: functional
In short: as §1

SMILES | inhibition in vivo at 0.1 mg/kg
C[C@@H]1C[C@H]2[C@@H]3CCC4=CC(=O)C=C[C@]4(C)[C@@]3(F)[C@@H](O)C[C@]2(C)[C@@]1(O)C(=O)CO [DEXAMETHASONE] | 95%

Test system: Rattus norvegicus
Assay: Percent inhibition value on the Sephadex-induced lung eosinophilia model at an intraperitoneal (ip) dose of 3 mg/kg
Assay type: functional
In short: as §1

SMILES | inhibition in vivo at 3 mg/kg
C/N=C(\S)n1nc(-c2ccco2)nc1N | 18%
Cn1cnc2nc(-c3ccc(Cl)cc3Cl)nn2c1=S | 90%
C/N=C(\S)n1nc(/C=C/c2ccc(Cl)cc2)nc1N | 25%
C/N=C(\S)n1nc(-c2ccc(-c3ccccc3)cc2)nc1N | 58%
C/N=C(\S)n1nc(-c2ccc(Cl)c3ccccc23)nc1N | 14%
Cn1cnc2nc(-c3ccc(F)cc3)nn2c1=S | 38%
Cn1cnc2nc(-c3ccc(Br)cc3)nn2c1=S | 84%
Cc1nc2nc(-c3ccc(Cl)cc3)nn2c(=S)n1C | 60%
C/N=C(\S)n1nc(-c2ccc(Cl)cn2)nc1N | -2%
C/N=C(\S)n1nc(-c2cccs2)nc1N | -7%
C/N=C(\S)n1nc(-c2ccc(Cl)cc2)nc1N | 88%
C/N=C(\S)n1nc(Oc2ccccc2)nc1N | -5%
Cn1cnc2nc(-c3ccc(Cl)c(Cl)c3)nn2c1=S | 89%
C/N=C(\S)n1nc(C#Cc2ccccc2)nc1N | 0%
C/N=C(\S)n1nc(Cc2ccccc2)nc1N | -24%
Cn1c(-c2ccccc2)nc2nc(-c3ccc(Cl)cc3)nn2c1=S | 5%
Cn1cnc2nc(-c3ccc(Cl)cc3)nn2c1=S | 90%
C/N=C(\S)n1nc(-c2ccc(Cl)nc2)nc1N | -9%
CNC(=S)n1nc(/N=C/c2ccccc2)nc1N | 37%
Cn1cnc2nc(-c3ccc(C(F)(F)F)cc3)nn2c1=S | 87%
